Measurements: ChEMBL document CHEMBL1123825, “Synthesis and activity profiles of new dermorphin-(1-4) peptide analogues” (J Med Chem, 1987)
Non-standard residues stand in square brackets, D forms with d. Residues, ends and D or L forms follow the SMILES beside them. ξ: configuration not given here. Met(O) = CS(=O)CC[C@H](N)C(=O)O; ξA = CC(N)C(=O)O; Sar = CNCC(=O)O

Assays:
Mu-type opioid receptor = Mu-type opioid receptor (Cavia porcellus, UniProt P97266); experiment: Evaluated for the inhibition of [3H]DAGO binding to mu-receptor of guinea pig brain
How it was run: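 Male guinea pig brain minus cerebellum, homogenized in 50 mM Tris (pH 7.4), preincubated 37 °C for 45 min; 18 mg tissue per tube. [3H]DAGO 0.6 nM, 40 min at 25 °C, then GF/B filtration. Nonspecific binding defined with […] bremazocine. Six or more concentrations, each in triplicate; IC50 by probit analysis.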

Mus musculus [1] = experiment: Relative potency was determined for the compound with respect to morphine activity (1) after icv administration; assay type: functional
Mus musculus [2] = experiment: Relative potency was determined for the compound with respect to morphine activity (1) after subcutaneous administration; assay type: functional
[3] = biological target: Mu-type opioid receptor (Cavia porcellus) (UniProt P97266); experiment: Relative potency with respect to morphine was evaluated for mu-receptor of guinea pig brain
Mus musculus [4] = experiment: The compound was evaluated for the analgesic activity by tail-flick test after icv administration of compound in mouse; value ranges from […]-[…]; assay type: functional
Mus musculus [5] = experiment: The compound was evaluated for the analgesic activity by tail-flick test after subcutaneous administration of compound in mouse; value ranges from 0.48-1.51; assay type: functional; settings: sc
[6] = biological target: Kappa-type opioid receptor (Cavia porcellus, UniProt P41144); experiment: Evaluated for the inhibition of [3H]EKC binding to Opioid receptor kappa 1 of guinea pig brain
Mus musculus [7] = experiment: The compound was evaluated for the analgesic activity by tail-flick test after icv administration of compound in mouse; value ranges from 0.51-9.7; assay type: functional
Mus musculus [8] = experiment: The compound was evaluated for the analgesic activity by tail-flick test after subcutaneous administration of compound in mouse; value ranges from 0.31-1.09; assay type: functional; settings: sc
Mus musculus [9] = experiment: The compound was evaluated for the analgesic activity by tail-flick test after subcutaneous administration of compound in mouse; value ranges from 1.40-4.89; assay type: functional; settings: sc
Mus musculus [10] = experiment: The compound was evaluated for the analgesic activity by tail-flick test after icv administration of compound in mouse; value ranges from 11.8-23; assay type: functional
Mus musculus [11] = experiment: The compound was evaluated for the analgesic activity by tail-flick test after icv administration of compound in mouse; value ranges from 1.35-3.36; assay type: functional
Mus musculus [12] = experiment: The compound was evaluated for the analgesic activity by tail-flick test after subcutaneous administration of compound in mouse; value ranges from 0.54-0.83; assay type: functional; settings: sc
Mus musculus [13] = experiment: The compound was evaluated for the analgesic activity by tail-flick test after subcutaneous administration in mouse; value ranges from 2.69-17.0; assay type: functional; settings: sc
Mus musculus [14] = experiment: The compound was evaluated for the analgesic activity by tail-flick test after icv administration of compound in mouse; value ranges from 12.6-41.7; assay type: functional
Mus musculus [15] = experiment: The compound was evaluated for the analgesic activity by tail-flick test after icv administration of compound in mouse; value ranges from 5.5-16.3; assay type: functional
Mus musculus [16] = experiment: The compound was evaluated for the analgesic activity by tail-flick test after subcutaneous administration of compound in mouse; value ranges from 2.60-17.0; assay type: functional; settings: sc
Mus musculus [17] = experiment: The compound was evaluated for the analgesic activity by tail-flick test after subcutaneous administration of compound in mouse; value ranges from 0.28-0.80; assay type: functional; settings: sc
Mus musculus [18] = experiment: The compound was evaluated for the analgesic activity by tail-flick test after icv administration of compound in mouse; value ranges from 2.8-12.6; assay type: functional
Mus musculus [19] = experiment: The compound was evaluated for the analgesic activity by tail-flick test after subcutaneous administration of compound in mouse; value ranges from 2.51-17.4; assay type: functional; settings: sc
Mus musculus [20] = experiment: The compound was evaluated for the analgesic activity by tail-flick test after icv administration of compound in mouse; value ranges from 34-72; assay type: functional
Mus musculus [21] = experiment: The compound was evaluated for the analgesic activity by tail-flick test after subcutaneous administration of compound in mouse; value ranges from 2.92-8.75; assay type: functional; settings: sc
Mus musculus [22] = experiment: The compound was evaluated for the analgesic activity by tail-flick test after icv administration of compound in mouse; value ranges from 31-85; assay type: functional
Mus musculus [23] = experiment: The compound was evaluated for the analgesic activity by tail-flick test after icv administration of compound in mouse; value ranges from 27-40.8; assay type: functional
Mus musculus [24] = experiment: The compound was evaluated for the analgesic activity by tail-flick test after subcutaneous administration of compound in mouse; value ranges from 2.64-10.0; assay type: functional; settings: sc
Mus musculus [25] = experiment: The compound was evaluated for the analgesic activity by tail-flick test after subcutaneous administration of compound in mouse; value ranges from 0.21-1.06; assay type: functional; settings: sc
Mus musculus [26] = experiment: The compound was evaluated for the analgesic activity by tail-flick test after icv administration of compound in mouse; value ranges from 6.1-11.4; assay type: functional
Mus musculus [27] = experiment: The compound was evaluated for the analgesic activity by tail-flick test after icv administration of compound in mouse; value ranges from 14.8-58; assay type: functional
Mus musculus [28] = experiment: The compound was evaluated for the analgesic activity by tail-flick test after subcutaneous administration of compound in mouse; value ranges from 3.48-14.95; assay type: functional; settings: sc
Mus musculus [29] = experiment: The compound was evaluated for the analgesic activity by tail-flick test after icv administration of compound in mouse; value ranges from 46.4-120; assay type: functional
Mus musculus [30] = experiment: The compound was evaluated for the analgesic activity by tail-flick test after subcutaneous administration of compound in mouse; value ranges from 26.7-99.1; assay type: functional; settings: sc
Mus musculus [31] = experiment: The compound was evaluated for the analgesic activity by tail-flick test after icv administration of compound in mouse; value ranges from 6.6-27.1; assay type: functional
How it was run: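 Swiss-Webster mice (23-25 g), tail immersed in 55 °C water, reaction time read before and at various times after icv dosing in saline (4 µL); 10 s cutoff. % analgesia = [(T − T0)/(10 − T0)] × 100. At least four doses, at least eight mice per dose; ED50 estimated at time of peak activity. Opioid specificity checked by naloxone pretreatment (0.5-1 mg/kg sc).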

Mus musculus [32] = organism: Mus musculus; experiment: animal or person; settings: Tail, sc
Mus musculus [33] = experiment: The compound was evaluated for the analgesic activity by tail-flick test after icv administration of compound in mouse; value ranges from 2550-4200; assay type: functional

Mu-type opioid receptor (Cavia porcellus), sequence (P97266 whole entry): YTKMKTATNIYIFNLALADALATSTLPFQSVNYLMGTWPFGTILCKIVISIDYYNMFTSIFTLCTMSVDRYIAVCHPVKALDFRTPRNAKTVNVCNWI
Mu-type opioid receptor, sequence (P97266 whole entry): as above
Kappa-type opioid receptor, sequence (P41144 whole entry): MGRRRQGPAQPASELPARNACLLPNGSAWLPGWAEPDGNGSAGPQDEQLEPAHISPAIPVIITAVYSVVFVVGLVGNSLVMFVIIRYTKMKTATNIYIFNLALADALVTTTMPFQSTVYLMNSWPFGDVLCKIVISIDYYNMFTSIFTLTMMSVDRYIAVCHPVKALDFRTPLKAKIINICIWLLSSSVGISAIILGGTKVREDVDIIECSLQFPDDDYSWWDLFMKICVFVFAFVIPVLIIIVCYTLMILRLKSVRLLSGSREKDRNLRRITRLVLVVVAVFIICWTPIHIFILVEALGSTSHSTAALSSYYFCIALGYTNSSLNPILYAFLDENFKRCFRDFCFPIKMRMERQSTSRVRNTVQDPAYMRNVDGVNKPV

## COC(=O)CN(C)C(=O)[C@H](Cc1ccccc1)NC(=O)[C@H](CC[S+](C)[O-])NC(=O)[C@H](Cc1ccc(O)cc1)N=C(N)N (stereo not given in full)
Mu-type opioid receptor
  IC50: 0.023 µM
Mus musculus [1]
  Relative potency: 81
Mus musculus [2]
  Relative potency: 14.4
[3]
  Relative potency: 0.17
Mus musculus [4]
  ED50: 38.1 pmol/mouse
Mus musculus [5]
  ED50: 0.75 µmol/kg
[6]
  IC50: > 10 µM

## C[S+]([O-])CC[C@H](NC(=O)[C@H](Cc1ccc(O)cc1)N=C(N)N)C(=O)N[C@@H](Cc1ccccc1)C(=O)NCC(N)=O (stereo not given in full)
Mu-type opioid receptor
  IC50: 0.005 µM
Mus musculus [7]
  ED50: 2 pmol/mouse
Mus musculus [8]
  ED50: 0.53 µmol/kg
[6]
  IC50: > 10 µM

## COC(=O)CNC(=O)[C@H](Cc1ccccc1)NC(=O)[C@H](CC[S+](C)[O-])NC(=O)[C@H](Cc1ccc(O)cc1)N=C(N)N (stereo not given in full)
Mus musculus [9]
  ED50: 2.39 µmol/kg
Mu-type opioid receptor
  IC50: 0.0235 µM
Mus musculus [10]
  ED50: 15.5 pmol/mouse
[6]
  IC50: > 10 µM

## C[C@H](NC(=O)[C@@H](N)Cc1ccc(O)cc1)C(=O)N[C@@H](Cc1ccccc1)C(=O)NCC(N)=O (H-YAFG-NH2)
[3]
  Relative potency: 0.11

## C[S+]([O-])CC[C@H](NC(=O)[C@@H](N)Cc1ccc(O)cc1)C(=O)N[C@@H](Cc1ccccc1)C(=O)NCC(N)=O (stereo not given in full) (H-Y[Met(O)]FG-NH2)
Mu-type opioid receptor
  IC50: 0.0063 µM
Mus musculus [11]
  ED50: 2.01 pmol/mouse
Mus musculus [12]
  ED50: 0.66 µmol/kg
[6]
  IC50: > 10 µM

## C[S+]([O-])CC[C@H](NC(=O)[C@@H](N)Cc1ccc(O)cc1)C(=O)N[C@@H](Cc1ccccc1)C(=O)NCC(=O)O (stereo not given in full) (H-Y[Met(O)]FG-OH)
Mu-type opioid receptor
  IC50: 0.061 µM
Mus musculus [13]
  ED50: 4.64 µmol/kg
[6]
  IC50: > 10 µM
Mus musculus [14]
  ED50: 20.5 pmol/mouse

## COC(=O)CNC(=O)[C@H](Cc1ccccc1)NC(=O)[C@H](CC[S+](C)[O-])NC(=O)[C@@H](N)Cc1ccc(O)cc1 (stereo not given in full) (H-Y[Met(O)]FG-OMe)
Mu-type opioid receptor
  IC50: 0.005 µM
Mus musculus [15]
  ED50: 10 pmol/mouse
Mus musculus [16]
  ED50: 4.21 µmol/kg
[6]
  IC50: > 10 µM

## CN(CC(N)=O)C(=O)[C@H](Cc1ccccc1)NC(=O)[C@H](CC[S+](C)[O-])NC(=O)[C@@H](N)Cc1ccc(O)cc1 (stereo not given in full) (H-Y[Met(O)]F[Sar]-NH2)
Mu-type opioid receptor
  IC50: 0.006 µM
Mus musculus [1]
  Relative potency: 561
Mus musculus [2]
  Relative potency: 22.5
Mus musculus [17]
  ED50: 0.48 µmol/kg
[3]
  Relative potency: 0.67
Mus musculus [18]
  ED50: 5.5 pmol/mouse
[6]
  IC50: > 10 µM

## CN(CC(=O)O)C(=O)[C@H](Cc1ccccc1)NC(=O)[C@H](CC[S+](C)[O-])NC(=O)[C@@H](N)Cc1ccc(O)cc1 (stereo not given in full) (H-Y[Met(O)]F[Sar]-OH)
Mus musculus [19]
  ED50: 4.63 µmol/kg
Mu-type opioid receptor
  IC50: 0.077 µM
Mus musculus [1]
  Relative potency: 67
Mus musculus [20]
  ED50: 45.8 pmol/mouse
Mus musculus [2]
  Relative potency: 2.3
[3]
  Relative potency: 0.05
[6]
  IC50: > 10 µM

## COC(=O)CN(C)C(=O)[C@H](Cc1ccccc1)NC(=O)[C@H](CC[S+](C)[O-])NC(=O)[C@@H](N)Cc1ccc(O)cc1 (stereo not given in full) (H-Y[Met(O)]F[Sar]-OMe)
Mu-type opioid receptor
  IC50: 0.006 µM
Mus musculus [1]
  Relative potency: 64
Mus musculus [2]
  Relative potency: 2.7
[3]
  Relative potency: 0.67
Mus musculus [21]
  ED50: 4.05 µmol/kg
Mus musculus [22]
  ED50: 47.9 pmol/mouse
[6]
  IC50: > 10 µM

## CC(NC(=O)[C@H](Cc1ccccc1)NC(=O)[C@H](CC[S+](C)[O-])NC(=O)[C@@H](N)Cc1ccc(O)cc1)C(N)=O (stereo not given in full) (H-Y[Met(O)]F[ξA]-NH2)
Mus musculus [23]
  ED50: 33 pmol/mouse
Mu-type opioid receptor
  IC50: 0.017 µM
Mus musculus [1]
  Relative potency: 93
Mus musculus [2]
  Relative potency: 2.5
[3]
  Relative potency: 0.24
Mus musculus [24]
  ED50: 4.38 µmol/kg
[6]
  IC50: > 10 µM

## CC(NC(=O)[C@H](Cc1ccccc1)NC(=O)[C@H](CC[S+](C)[O-])NC(=O)[C@@H](N)Cc1ccc(O)cc1)C(=O)O (stereo not given in full) (H-Y[Met(O)]F[ξA]-OH)
Mu-type opioid receptor
  IC50: 0.12 µM
Mus musculus [25]
  ED50: 0.36 µmol/kg
Mus musculus [26]
  ED50: 8.4 pmol/mouse
[6]
  IC50: > 10 µM

## COC(=O)C(C)NC(=O)[C@H](Cc1ccccc1)NC(=O)[C@H](CC[S+](C)[O-])NC(=O)[C@@H](N)Cc1ccc(O)cc1 (stereo not given in full) (H-Y[Met(O)]F[ξA]-OMe)
Mu-type opioid receptor
  IC50: 0.009 µM
Mus musculus [27]
  ED50: 18.2 pmol/mouse
Mus musculus [28]
  ED50: 5.16 µmol/kg
[6]
  IC50: > 10 µM

## C[C@@H](NC(=O)[C@@H](N)Cc1ccc(O)cc1)C(=O)N[C@@H](Cc1ccccc1)C(=O)NCC(N)=O (H-Y[dA]FG-NH2) [listing 1 of 2 here]
Mu-type opioid receptor
  IC50: 0.0367 µM
[6]
  IC50: > 10 µM

## C[C@@H](NC(=O)[C@@H](N)Cc1ccc(O)cc1)C(=O)N[C@@H](Cc1ccccc1)C(=O)NCC(N)=O (H-Y[dA]FG-NH2) [listing 2 of 2 here]
Mus musculus [29]
  ED50: 68.8 pmol/mouse
Mus musculus [30]
  ED50: 60.3 µmol/kg
Mus musculus [1]
  Relative potency: 45
Mus musculus [2]
  Relative potency: 0.2

## C[C@@H](NC(=O)[C@@H](N)Cc1ccc(O)cc1)C(=O)N[C@@H](Cc1ccccc1)C(=O)NCC(=O)N[C@@H](Cc1ccc(O)cc1)C(=O)N1CCC[C@H]1C(=O)N[C@@H](CO)C(N)=O [DERMORPHIN]
Mu-type opioid receptor
  IC50: 0.0057 µM
Mus musculus [31]
  ED50: 11.4 pmol/mouse
[6]
  IC50: > 10 µM

## CN1CC[C@]23c4c5ccc(O)c4O[C@H]2[C@@H](O)C=C[C@H]3[C@H]1C5 [MORPHINE]
Mus musculus [32]
  ED50: 10.8 µmol/kg
Mus musculus [33]
  ED50: 3090 pmol/mouse
